# Data published in ChEMBL document CHEMBL3124902, “Homoisoflavonoids as potential imaging agents for β-amyloid plaques in Alzheimer's disease” (Eur J Med Chem, 2014).
# Active and inactive are the calls of the source. The calls are words filed in the database; no cut-off is given here.
# Assays:
# [1] = target: T1, Amyloid-beta precursor protein (Homo sapiens, UniProt P05067); test: Displacement of [125I]IMPY from amyloid beta (1 to 40) (unknown origin) after 2 hrs by gamma counting analysis
# How it was run: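 Incubation was 2 h at 37 °C. Bound and free fractions were separated by filtration through GF/B filters, followed by ice-cold PBS washes and counting. IC50 came from displacement curves of three independent experiments, done in duplicate. Ki was obtained by Cheng-Prusoff.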
# [2] = tested on: Brain; test: Ratio of drug level in ICR mouse brain measured at 60 mins to drug level in ICR mouse brain measured at 2 mins; format: ADME; conditions: in vivo
# How it was run: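 Brain uptake (%ID/g) at 60 min was divided by uptake at 2 min after intravenous injection into normal ICR mice, n=5 per time point. Brain radioactivity was gamma counted and normalised to a 1% injected-dose standard.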
# [3] = tested on: Kidney; test: Biodistribution in ICR mouse kidney at 2 uCi, iv measured at 2 hrs by gamma counting analysis; format: ADME, organism-based; conditions: in vivo
# How it was run: (§1)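 The radioiodinated ligand was given intravenously to normal ICR mice, n=5 per time point. Mice were euthanized at 2, 10, 30, 60 and 120 min, and organs were removed and weighed. Radioactivity was gamma counted. %ID/g was calculated as counts per gram of tissue divided by counts of 1% of the injected dose, taken from a 100-fold diluted aliquot.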
# [4] = tested on: Lung; test: Biodistribution in ICR mouse lung at 2 uCi, iv measured at 2 hrs by gamma counting analysis; format: ADME, organism-based; conditions: in vivo; how it was run: as §1
# [5] = tested on: Spleen; test: Biodistribution in ICR mouse spleen at 2 uCi, iv measured at 2 hrs by gamma counting analysis; format: ADME, organism-based; conditions: in vivo; how it was run: as §1
# [6] = tested on: Liver; test: Biodistribution in ICR mouse liver at 2 uCi, iv measured at 2 hrs by gamma counting analysis; format: ADME, organism-based; conditions: in vivo; how it was run: as §1
# [7] = tested on: Heart; test: Biodistribution in ICR mouse heart at 2 uCi, iv measured at 2 hrs by gamma counting analysis; format: ADME, organism-based; conditions: in vivo; how it was run: as §1
# [8] = tested on: Brain; test: Biodistribution in ICR mouse brain at 2 uCi, iv measured at 2 hrs by gamma counting analysis; format: ADME, organism-based; conditions: in vivo; how it was run: as §1
# [9] = tested on: Blood; test: Biodistribution in ICR mouse blood at 2 uCi, iv measured at 2 hrs by gamma counting analysis; format: ADME, organism-based; conditions: in vivo; how it was run: as §1
# [10] = tested on: Kidney; test: Biodistribution in ICR mouse kidney at 2 uCi, iv measured at 1 hr by gamma counting analysis; format: ADME, organism-based; conditions: in vivo; how it was run: as §1
# [11] = tested on: Lung; test: Biodistribution in ICR mouse lung at 2 uCi, iv measured at 1 hr by gamma counting analysis; format: ADME, organism-based; conditions: in vivo; how it was run: as §1
# [12] = tested on: Spleen; test: Biodistribution in ICR mouse spleen at 2 uCi, iv measured at 1 hr by gamma counting analysis; format: ADME, organism-based; conditions: in vivo; how it was run: as §1
# [13] = tested on: Liver; test: Biodistribution in ICR mouse liver at 2 uCi, iv measured at 1 hr by gamma counting analysis; format: ADME, organism-based; conditions: in vivo; how it was run: as §1
# [14] = tested on: Heart; test: Biodistribution in ICR mouse heart at 2 uCi, iv measured at 1 hr by gamma counting analysis; format: ADME, organism-based; conditions: in vivo; how it was run: as §1
# [15] = tested on: Brain; test: Biodistribution in ICR mouse brain at 2 uCi, iv measured at 1 hr by gamma counting analysis; format: ADME, organism-based; conditions: in vivo; how it was run: as §1
# [16] = tested on: Blood; test: Biodistribution in ICR mouse blood at 2 uCi, iv measured at 1 hr by gamma counting analysis; format: ADME, organism-based; conditions: in vivo; how it was run: as §1
# [17] = tested on: Kidney; test: Biodistribution in ICR mouse kidney at 2 uCi, iv measured at 30 mins by gamma counting analysis; format: ADME, organism-based; conditions: in vivo, 0.5 h; how it was run: as §1
# [18] = tested on: Lung; test: Biodistribution in ICR mouse lung at 2 uCi, iv measured at 30 mins by gamma counting analysis; format: ADME, organism-based; conditions: in vivo, 0.5 h; how it was run: as §1
# [19] = tested on: Spleen; test: Biodistribution in ICR mouse spleen at 2 uCi, iv measured at 30 mins by gamma counting analysis; format: ADME, organism-based; conditions: in vivo, 0.5 h; how it was run: as §1
# [20] = tested on: Liver; test: Biodistribution in ICR mouse liver at 2 uCi, iv measured at 30 mins by gamma counting analysis; format: ADME, organism-based; conditions: in vivo, 0.5 h; how it was run: as §1
# [21] = tested on: Heart; test: Biodistribution in ICR mouse heart at 2 uCi, iv measured at 30 mins by gamma counting analysis; format: ADME, organism-based; conditions: in vivo, 0.5 h; how it was run: as §1
# [22] = tested on: Brain; test: Biodistribution in ICR mouse brain at 2 uCi, iv measured at 30 mins by gamma counting analysis; format: ADME, organism-based; conditions: in vivo, 0.5 h; how it was run: as §1
# [23] = tested on: Blood; test: Biodistribution in ICR mouse blood at 2 uCi, iv measured at 30 mins by gamma counting analysis; format: ADME, organism-based; conditions: in vivo, 0.5 h; how it was run: as §1
# [24] = tested on: Kidney; test: Biodistribution in ICR mouse kidney at 2 uCi, iv measured at 10 mins by gamma counting analysis; format: ADME, organism-based; conditions: in vivo; how it was run: as §1
# [25] = tested on: Lung; test: Biodistribution in ICR mouse lung at 2 uCi, iv measured at 10 mins by gamma counting analysis; format: ADME, organism-based; conditions: in vivo; how it was run: as §1
# [26] = tested on: Spleen; test: Biodistribution in ICR mouse spleen at 2 uCi, iv measured at 10 mins by gamma counting analysis; format: ADME, organism-based; conditions: in vivo; how it was run: as §1
# [27] = tested on: Liver; test: Biodistribution in ICR mouse liver at 2 uCi, iv measured at 10 mins by gamma counting analysis; format: ADME, organism-based; conditions: in vivo; how it was run: as §1
# [28] = tested on: Heart; test: Biodistribution in ICR mouse heart at 2 uCi, iv measured at 10 mins by gamma counting analysis; format: ADME, organism-based; conditions: in vivo; how it was run: as §1
# [29] = tested on: Brain; test: Biodistribution in ICR mouse brain at 2 uCi, iv measured at 10 mins by gamma counting analysis; format: ADME, organism-based; conditions: in vivo; how it was run: as §1
# [30] = tested on: Blood; test: Biodistribution in ICR mouse blood at 2 uCi, iv measured at 10 mins by gamma counting analysis; format: ADME, organism-based; conditions: in vivo; how it was run: as §1
# [31] = tested on: Kidney; test: Biodistribution in ICR mouse kidney at 2 uCi, iv measured at 2 mins by gamma counting analysis; format: ADME, organism-based; conditions: in vivo; how it was run: as §1
# [32] = tested on: Spleen; test: Biodistribution in ICR mouse spleen at 2 uCi, iv measured at 2 mins by gamma counting analysis; format: ADME, organism-based; conditions: in vivo; how it was run: as §1
# [33] = tested on: Lung; test: Biodistribution in ICR mouse lung at 2 uCi, iv measured at 2 mins by gamma counting analysis; format: ADME, organism-based; conditions: in vivo; how it was run: as §1
# [34] = tested on: Liver; test: Biodistribution in ICR mouse liver at 2 uCi, iv measured at 2 mins by gamma counting analysis; format: ADME, organism-based; conditions: in vivo; how it was run: as §1
# [35] = tested on: Heart; test: Biodistribution in ICR mouse heart at 2 uCi, iv measured at 2 mins by gamma counting analysis; format: ADME, organism-based; conditions: in vivo; how it was run: as §1
# [36] = tested on: Brain; test: Biodistribution in ICR mouse brain at 2 uCi, iv measured at 2 mins by gamma counting analysis; format: ADME, organism-based; conditions: in vivo; how it was run: as §1
# [37] = tested on: Blood; test: Biodistribution in ICR mouse blood at 2 uCi, iv measured at 2 mins by gamma counting analysis; format: ADME, organism-based; conditions: in vivo; how it was run: as §1
# [38] = target: T1, Amyloid-beta precursor protein; test: Binding affinity to beta amyloid-containing senile plaques of Alzheimer's disease patient at 50 uM after 20 mins by thioflavin-S staining-based fluorescence microscopic analysis
# How it was run: (§2)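 Paraffin sections of postmortem AD brain were dewaxed in xylene, passed through graded ethanol, then rinsed in water and 0.01 M PBS at pH 7.4. Sections were immersed in cold ligand (50 in 30% EtOH/0.1 M PBS) for 20 min and differentiated in 50% EtOH for 10 min. Adjacent sections were stained with ThS (1%, 5 min) and differentiated in 70% EtOH. Sections were then PBS-washed, mounted in 80% glycerin and imaged by fluorescence microscopy.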
# [39] = target: Microtubule-associated protein tau (Homo sapiens) (UniProt P10636); test: Binding affinity to hyperphosphorylated tau protein-containing neurofibrillary tangles of Alzheimer's disease patient at 50 uM after 20 mins by thioflavin-S staining-based fluorescence microscopic analysis; how it was run: as §2
# Sequence of Microtubule-associated protein tau (Homo sapiens) (P10636 whole entry): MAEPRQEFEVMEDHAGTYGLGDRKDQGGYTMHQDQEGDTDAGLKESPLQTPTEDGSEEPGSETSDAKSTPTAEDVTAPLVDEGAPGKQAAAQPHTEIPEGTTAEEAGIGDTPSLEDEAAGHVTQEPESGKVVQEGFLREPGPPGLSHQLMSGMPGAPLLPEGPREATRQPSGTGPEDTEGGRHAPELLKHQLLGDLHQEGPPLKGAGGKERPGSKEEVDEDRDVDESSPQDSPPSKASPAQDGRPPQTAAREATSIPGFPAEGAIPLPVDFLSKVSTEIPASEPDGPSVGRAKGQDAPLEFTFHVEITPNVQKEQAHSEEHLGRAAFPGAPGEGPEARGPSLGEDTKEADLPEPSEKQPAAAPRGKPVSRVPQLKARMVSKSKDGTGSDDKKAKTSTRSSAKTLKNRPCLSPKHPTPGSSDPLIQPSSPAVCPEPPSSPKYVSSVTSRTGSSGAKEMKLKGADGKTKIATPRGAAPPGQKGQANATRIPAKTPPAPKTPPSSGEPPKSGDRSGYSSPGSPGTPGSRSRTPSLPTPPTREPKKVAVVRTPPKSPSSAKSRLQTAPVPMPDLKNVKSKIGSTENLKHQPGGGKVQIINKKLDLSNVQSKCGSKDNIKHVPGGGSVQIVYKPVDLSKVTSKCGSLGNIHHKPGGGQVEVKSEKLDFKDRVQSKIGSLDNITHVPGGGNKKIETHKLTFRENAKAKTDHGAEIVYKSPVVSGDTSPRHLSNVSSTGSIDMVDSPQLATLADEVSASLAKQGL
# T1 sequence (P05067 whole entry): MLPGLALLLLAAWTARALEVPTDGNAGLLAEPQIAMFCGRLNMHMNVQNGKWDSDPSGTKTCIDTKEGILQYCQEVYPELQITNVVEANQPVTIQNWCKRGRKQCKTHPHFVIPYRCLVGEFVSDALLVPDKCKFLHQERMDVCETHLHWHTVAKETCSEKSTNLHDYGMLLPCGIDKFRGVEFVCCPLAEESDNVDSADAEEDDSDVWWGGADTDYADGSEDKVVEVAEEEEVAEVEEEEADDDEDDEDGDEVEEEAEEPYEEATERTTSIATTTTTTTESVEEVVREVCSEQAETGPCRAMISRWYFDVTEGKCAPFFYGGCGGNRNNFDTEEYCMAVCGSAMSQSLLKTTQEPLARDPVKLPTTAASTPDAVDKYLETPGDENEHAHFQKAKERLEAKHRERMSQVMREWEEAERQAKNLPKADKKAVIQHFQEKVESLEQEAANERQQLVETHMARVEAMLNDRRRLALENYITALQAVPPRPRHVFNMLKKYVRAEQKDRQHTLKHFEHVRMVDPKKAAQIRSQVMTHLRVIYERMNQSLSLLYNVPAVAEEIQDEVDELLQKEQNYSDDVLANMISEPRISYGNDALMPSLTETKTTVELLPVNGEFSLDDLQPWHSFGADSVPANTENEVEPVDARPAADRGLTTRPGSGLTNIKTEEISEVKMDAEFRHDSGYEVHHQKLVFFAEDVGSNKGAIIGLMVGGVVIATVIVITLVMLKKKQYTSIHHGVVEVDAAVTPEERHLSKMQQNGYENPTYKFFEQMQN
smiles,measurement,setting,value
O=C1/C(=C/c2ccccc2)COc2ccc(Br)cc21,Ki,[1],104 nM
CN(C)c1ccc(/C=C2\COc3ccc([125I])cc3C2=O)cc1,Ratio,[2],6.9%
same,Drug uptake,[3],1 % ID/g
same,Drug uptake,[4],0.73 % ID/g
same,Drug uptake,[5],0.35 % ID/g
same,Drug uptake,[6],1.05 % ID/g
same,Drug uptake,[7],0.36 % ID/g
same,Drug uptake,[8],0.1 % ID/g
same,Drug uptake,[9],1.05 % ID/g
same,Drug uptake,[10],1.42 % ID/g
same,Drug uptake,[11],0.99 % ID/g
same,Drug uptake,[12],0.4 % ID/g
same,Drug uptake,[13],1.23 % ID/g
same,Drug uptake,[14],0.49 % ID/g
same,Drug uptake,[15],0.18 % ID/g
same,Drug uptake,[16],1.22 % ID/g
same,Drug uptake,[17],3.36 % ID/g
same,Drug uptake,[18],2.29 % ID/g
same,Drug uptake,[19],0.7 % ID/g
same,Drug uptake,[20],2.07 % ID/g
same,Drug uptake,[21],0.87 % ID/g
same,Drug uptake,[22],0.32 % ID/g
same,Drug uptake,[23],2.38 % ID/g
same,Drug uptake,[24],10.88 % ID/g
same,Drug uptake,[25],4.87 % ID/g
same,Drug uptake,[26],1.27 % ID/g
same,Drug uptake,[27],4.71 % ID/g
same,Drug uptake,[28],1.87 % ID/g
same,Drug uptake,[29],0.83 % ID/g
same,Drug uptake,[30],3.87 % ID/g
same,Drug uptake,[31],17.89 % ID/g
same,Drug uptake,[32],2.54 % ID/g
same,Drug uptake,[33],9.33 % ID/g
same,Drug uptake,[34],13.57 % ID/g
same,Drug uptake,[35],4.46 % ID/g
same,Drug uptake,[36],2.61 % ID/g
same,Drug uptake,[37],8.35 % ID/g
CN(C)c1ccc(/C=C2\COc3ccc(Br)cc3C2=O)cc1,Activity,[38],Active
same,Ki,[1],9.1 nM
same,Activity,[39],inactive
COc1ccc(/C=C2\COc3ccc(Br)cc3C2=O)cc1,Ki,[1],9.98 nM
COc1cccc(/C=C2\COc3ccc(Br)cc3C2=O)c1,Ki,[1],73.5 nM
O=C1/C(=C/c2ccc(O)cc2)COc2ccc(Br)cc21,Ki,[1],103 nM
CN(C)c1ccc(/C=C2\COc3ccc(Br)cc3C2=O)cc1Br,Ki,[1],25.5 nM
COc1cc(/C=C2\COc3ccc(Br)cc3C2=O)ccc1O,Ki,[1],432 nM
O=C1/C(=C/c2ccc(Br)cc2)COc2ccc(Br)cc21,Ki,[1],144 nM
O=C1/C(=C/c2ccc([N+](=O)[O-])cc2)COc2ccc(Br)cc21,Ki,[1],108 nM
Nc1ccc(/C=C2\COc3ccc(Br)cc3C2=O)cc1,Ki,[1],63.6 nM
COc1ccc(/C=C2\COc3ccc(Br)cc3C2=O)cc1OC,Ki,[1],54.2 nM
COc1cc(/C=C2\COc3ccc(Br)cc3C2=O)cc(OC)c1,Ki,[1],39.2 nM
